Experiments:
L1210 [1] = experiment: In vitro inhibition of L1210 growth after 96 hours.; format: functional, cell-based; details: Mus musculus, L1210, 96 h
Summary of the method: (§1)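 Log-phase L1210 cultures (0.5–1.0 × 10^5 cells/mL) treated with analogue diluted in sterile water and filter-sterilized. After 48 h, cells were reseeded and grown a further 48 h for the 96 h point. Cells counted by Coulter counter. % growth = (treated − inoculum)/(untreated − inoculum) × 100.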

L1210 [2] = experiment: In vitro inhibition of L1210 growth after 48 hours.; format: functional, cell-based; details: Mus musculus, L1210, 48 h; summary of the method: as §1
L1210 [3] = experiment: Compound was evaluated for its impact on spermine levels after 48 hr at concentration 10 uM; format: functional, Mus musculus
Summary of the method: (§2)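 Murine L1210 leukemia cells in log-phase suspension (RPMI-1640, 10% NuSerum, 2% HEPES-MOPS, 1 mM aminoguanidine, 37 °C, 5% CO2) exposed to analogue for 48 h. Cells washed twice in cold RPMI-1640, extracted with 0.6 N perchloric acid, and polyamines quantified by HPLC. Spermine is reported as % of untreated control.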

L1210 [4] = experiment: Compound was evaluated for its impact on spermidine levels after 48 hr at concentration 10 uM; format: functional, Mus musculus
Summary of the method: (§3)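 L1210 suspension cultures were grown in RPMI-1640 with 10% NuSerum, 2% HEPES-MOPS and 1 mM aminoguanidine (37 °C, 5% CO2). Log-phase cells were treated for 48 h, then washed twice in cold RPMI-1640 and pelleted. Pellets were extracted with 0.6 N perchloric acid, and supernatants were held at −20 °C until HPLC. Polyamine levels are given as % of untreated controls.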

[5] = target: Spermidine/spermine N(1)-acetyltransferase (SAT) (Mus musculus) (UniProt Q6P8J2+P48026); experiment: […] spermidine/spermine N1-Acetyltransferase (SSAT) activity; format: functional; parameters: concentration or dose not given beside the values
L1210 [6] = experiment: Compound was evaluated for its impact on putrescine (Put) levels after 48 hr at concentration 10 uM; format: functional, Mus musculus; summary of the method: as §3
L1210 [7] = experiment: Compound level in L1210 cells after 48 hours of incubation at initial concentration of 10 uM is expressed as nmol/10e6 cells; format: functional, Mus musculus
Summary of the method: (§4)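 Murine L1210 leukemia cells were kept in logarithmic growth as a suspension in RPMI-1640 with 10% NuSerum, 2% HEPES-MOPS buffer and 1 mM aminoguanidine, at 37 °C under 5% CO2. Log-phase cells were exposed to the analogue for 48 h. Intracellular analogue content is reported per 10^6 cells.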

[8] = target: T1, S-adenosylmethionine decarboxylase proenzyme 1 (Mus musculus) (UniProt P0DMN7); experiment: Inhibition of S-Adenosyl-methionine decarboxylase (AdoMetDC) activity; format: functional; parameters: concentration or dose not given beside the values
T1 sequence (whole entry): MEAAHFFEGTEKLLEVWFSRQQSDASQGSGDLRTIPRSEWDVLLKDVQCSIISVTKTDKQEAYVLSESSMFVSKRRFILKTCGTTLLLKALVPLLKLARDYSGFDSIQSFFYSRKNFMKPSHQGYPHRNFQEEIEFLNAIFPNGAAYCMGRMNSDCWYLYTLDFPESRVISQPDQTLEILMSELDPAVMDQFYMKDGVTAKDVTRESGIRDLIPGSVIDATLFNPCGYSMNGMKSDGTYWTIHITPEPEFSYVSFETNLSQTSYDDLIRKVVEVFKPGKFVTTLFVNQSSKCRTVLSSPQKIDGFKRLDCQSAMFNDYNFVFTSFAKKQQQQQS

[9] = target: T2, Ornithine decarboxylase (Mus musculus) (UniProt P00860); experiment: Inhibition of ornithine decarboxylase (ODC) activity; format: functional; parameters: concentration or dose not given beside the values
T2 sequence (whole entry): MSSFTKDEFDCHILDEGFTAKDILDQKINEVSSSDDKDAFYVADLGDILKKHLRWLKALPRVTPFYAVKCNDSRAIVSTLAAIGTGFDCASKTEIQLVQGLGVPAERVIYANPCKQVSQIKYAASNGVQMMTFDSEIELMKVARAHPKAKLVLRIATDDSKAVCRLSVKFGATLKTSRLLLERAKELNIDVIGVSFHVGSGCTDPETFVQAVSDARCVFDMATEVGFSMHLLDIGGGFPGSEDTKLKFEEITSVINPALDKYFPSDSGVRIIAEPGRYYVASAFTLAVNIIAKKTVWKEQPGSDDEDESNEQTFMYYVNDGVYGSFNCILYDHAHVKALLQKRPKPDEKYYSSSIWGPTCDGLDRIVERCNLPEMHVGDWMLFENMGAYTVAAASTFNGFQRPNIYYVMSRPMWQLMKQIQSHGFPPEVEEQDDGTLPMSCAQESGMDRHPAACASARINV

L1210 [10] = experiment: Inhibition of radiolabeled spermidine uptake into L1210 cells in vitro.; format: functional, cell-based, Mus musculus
L1210 [11] = experiment: Compound level in L1210 cells after 48 hours of incubation at initial concentration of 500 uM is expressed as nmol/10e6 cells; format: functional, Mus musculus; parameters: unit: nmol/10^6 cells
L1210 [12] = experiment: Compound was evaluated for its impact on putrescine (Put) levels after 48 hr at concentration 100 uM; format: functional, Mus musculus
L1210 [13] = experiment: Compound level in L1210 cells after 48 hours of incubation at initial concentration of 100 uM is expressed as nmol/10e6 cells; format: functional, Mus musculus; parameters: unit: nmol/10^6 cells
L1210 [14] = experiment: Compound was evaluated for its impact on spermidine levels after 48 hr at concentration 100 uM; format: functional, Mus musculus
[15] = target: T2, Ornithine decarboxylase (Mus musculus); experiment: Effect of compound on ornithine decarboxylase (ODC) activity expressed as percent of untreated control for ODC (1 uM at 4 h(or 48h))
Summary of the method: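 L1210 cells exposed to 1 μM analogue for 4 h, or for 48 h in some cases. ODC activity measured as 14CO2 released from [14C]carboxyl-labeled L-ornithine and expressed as % of untreated control.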

L1210 [16] = experiment: Compound was evaluated for its impact on spermine […] levels after 48 hr at concentration 10 uM; format: functional, Mus musculus; summary of the method: as §3
L1210 [17] = experiment: Compound was evaluated for its impact on spermine levels after 48 hr at concentration 100 uM; format: functional, Mus musculus
L1210 [18] = experiment: Compound was evaluated for its impact on spermine […] levels after 48 hr at concentration 20 uM; format: functional, Mus musculus; summary of the method: as §3
L1210 [19] = experiment: Compound was evaluated for its impact on spermine […] levels after 48 hr at concentration 100 uM; format: functional, Mus musculus; summary of the method: as §3
L1210 [20] = experiment: Compound was evaluated for its impact on putrescine (Put) levels after 48 hr at concentration 20 uM; format: functional, Mus musculus; summary of the method: as §3
L1210 [21] = experiment: Compound was evaluated for its impact on spermidine levels after 48 hr at concentration 20 uM; format: functional, Mus musculus; summary of the method: as §3
L1210 [22] = experiment: Compound was evaluated for its impact on spermine levels after 48 hr at concentration 70 uM; format: functional, Mus musculus; summary of the method: as §2
L1210 [23] = experiment: Compound was evaluated for its impact on spermine levels after 48 hr at concentration 14 uM; format: functional, Mus musculus; summary of the method: as §2
L1210 [24] = experiment: Compound was evaluated for its impact on putrescine (Put) levels after 48 hr at concentration 14 uM; format: functional, Mus musculus; summary of the method: as §3
L1210 [25] = experiment: Compound level in L1210 cells after 48 hours of incubation at initial concentration of 14 uM is expressed as nmol/10e6 cells; format: functional, Mus musculus; summary of the method: as §4
L1210 [26] = experiment: Compound was evaluated for its impact on spermidine levels after 48 hr at concentration 14 uM; format: functional, Mus musculus; summary of the method: as §3
L1210 [27] = experiment: Compound level in L1210 cells after 48 hours of incubation at initial concentration of 70 uM is expressed as nmol/10e6 cells; format: functional, Mus musculus; summary of the method: as §4
L1210 [28] = experiment: Compound was evaluated for its impact on putrescine (Put) levels after 48 hr at concentration 70 uM; format: functional, Mus musculus; summary of the method: as §3
L1210 [29] = experiment: Compound was evaluated for its impact on spermidine levels after 48 hr at concentration 70 uM; format: functional, Mus musculus; summary of the method: as §3
L1210 [30] = experiment: Compound was evaluated for its impact on spermine levels after 48 hr at concentration 1.5 uM; format: functional, Mus musculus; summary of the method: as §2
L1210 [31] = experiment: Compound was evaluated for its impact on putrescine (Put) levels after 48 hr at concentration 1.5 uM; format: functional, Mus musculus; summary of the method: as §3
L1210 [32] = experiment: Compound was evaluated for its impact on putrescine (Put) levels after 48 hr at concentration 0.3 uM; format: functional, Mus musculus; summary of the method: as §3
L1210 [33] = experiment: Compound level in L1210 cells after 48 hours of incubation at initial concentration of 0.3 uM is expressed as nmol/10e6 cells; format: functional, Mus musculus; summary of the method: as §4
L1210 [34] = experiment: Compound was evaluated for its impact on spermidine levels after 48 hr at concentration 0.3 uM; format: functional, Mus musculus; summary of the method: as §3
L1210 [35] = experiment: Compound level in L1210 cells after 48 hours of incubation at initial concentration of 1.5 uM is expressed as nmol/10e6 cells; format: functional, Mus musculus; summary of the method: as §4
L1210 [36] = experiment: Compound was evaluated for its impact on spermine levels after 48 hr at concentration 0.3 uM; format: functional, Mus musculus; summary of the method: as §3
L1210 [37] = experiment: Compound was evaluated for its impact on spermidine levels after 48 hr at concentration 1.5 uM; format: functional, Mus musculus; summary of the method: as §3
L1210 [38] = experiment: Compound was evaluated for its impact on spermidine levels after 48 hr at concentration 2 uM; format: functional, Mus musculus; summary of the method: as §3
L1210 [39] = experiment: Compound was evaluated for its impact on putrescine (Put) levels after 48 hr at concentration 2 uM; format: functional, Mus musculus; summary of the method: as §3
L1210 [40] = experiment: Compound was evaluated for its impact on spermidine levels after 48 hr at concentration 0.4 uM; format: functional, Mus musculus; summary of the method: as §3
L1210 [41] = experiment: Compound was evaluated for its impact on putrescine (Put) levels after 48 hr at concentration 0.4 uM; format: functional, Mus musculus; summary of the method: as §3
L1210 [42] = experiment: Compound was evaluated for its impact on spermine levels after 48 hr at concentration 0.4 uM; format: functional, Mus musculus; summary of the method: as §2
L1210 [43] = experiment: Compound was evaluated for its impact on spermine levels after 48 hr at concentration 2 uM; format: functional, Mus musculus; summary of the method: as §2

Spermidine/spermine N(1)-acetyltransferase (SAT) (Mus musculus), sequence (P48026 whole entry, looked up): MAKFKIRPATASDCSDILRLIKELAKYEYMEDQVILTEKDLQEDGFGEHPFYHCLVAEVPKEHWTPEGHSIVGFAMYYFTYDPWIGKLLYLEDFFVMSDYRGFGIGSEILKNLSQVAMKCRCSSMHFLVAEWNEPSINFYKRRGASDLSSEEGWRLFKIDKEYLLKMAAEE
Spermidine/spermine N(1)-acetyltransferase (SAT) (Mus musculus), sequence (Q6P8J2 whole entry, looked up): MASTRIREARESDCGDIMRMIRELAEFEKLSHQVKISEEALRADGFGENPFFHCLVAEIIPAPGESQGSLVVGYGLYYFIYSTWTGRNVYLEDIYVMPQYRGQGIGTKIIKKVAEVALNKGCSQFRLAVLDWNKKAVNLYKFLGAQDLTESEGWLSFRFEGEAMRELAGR

Row | SMILES | IC50 (L1210 [1]) | IC50 (L1210 [2]) | Polyamine (L1210 [3]) | Polyamine (L1210 [4]) | Activity [5] | Polyamine (L1210 [6]) | Activity [8] | Activity [9] | Ki (L1210 [10]) | Polyamine (L1210 [12]) | Polyamine (L1210 [14]) | further results
1 | CCNCCCCNCCCCNCCCCNCC [DIETHYLHOMOSPERMINE] | 70 nM | 200 nM | 61% | 0% | 140% | 0% | 41% | 7% | 1400 nM | – | – | Activity (L1210 [7]): 2.94
2 | CCNCCCNCCCNCCCNCC [BIS(ETHYL)NORSPERMINE] | 2000 nM | > 100000 nM | – | 14% | 1500% | 30% | 42% | – | 17000 nM | 0% | 6% | Activity (L1210 [11]): 1.59; Activity (L1210 [13]): 2.44; Activity [15]: 10%; Polyamine (L1210 [16]): 31%; Polyamine (L1210 [17]): 30%
3 | CC(C)NCCCCNCCCCNCCCCNC(C)C | 60 nM | 20000 nM | – | – | 130% | – | 78% | 90% | 8100 nM | 0% | 7% | Polyamine (L1210 [18]): 83%; Polyamine (L1210 [19]): 67%; Polyamine (L1210 [20]): 0%; Polyamine (L1210 [21]): 17%
4 | CCNCCCCNCCCCNCCCCN | 170 nM | 14000 nM | – | – | 110% | – | 41% | 3% | 1100 nM | – | – | Polyamine (L1210 [22]): 26%; Polyamine (L1210 [23]): 26%; Polyamine (L1210 [24]): 0%; Activity (L1210 [25]): 2.99; Polyamine (L1210 [26]): 0%; Activity (L1210 [27]): 3.22; Polyamine (L1210 [28]): 0%; Polyamine (L1210 [29]): 0%
5 | CCNCCCCNCCCCNCCCNCC | 80 nM | 300 nM | – | – | 370% | – | 37% | 5% | 8000 nM | – | – | Polyamine (L1210 [30]): 18%; Polyamine (L1210 [31]): 0%; Polyamine (L1210 [32]): 40%; Activity (L1210 [33]): 0.27; Polyamine (L1210 [34]): 47%; Activity (L1210 [35]): 0.64; Polyamine (L1210 [36]): 65%; Polyamine (L1210 [37]): 0%
6 | CCNCCCCNCCCCNCCCCNC(C)(C)C | 30 nM | 400 nM | 77% | 10% | – | 0% | 81% | 79% | 3000 nM | – | – | Polyamine (L1210 [38]): 68%; Polyamine (L1210 [39]): 78%; Polyamine (L1210 [40]): 96%; Polyamine (L1210 [41]): 133%; Polyamine (L1210 [42]): 75%; Polyamine (L1210 [43]): 63%

— ChEMBL document CHEMBL1127367, “Antiproliferative properties of polyamine analogues: a structure-activity study” (J Med Chem, 1994)
